This is an account of results in ChEMBL document CHEMBL2040849, “Synthesis and antimicrobial evaluation of 3-methanone-6-substituted-benzofuran derivatives” (2012).

Holding throughout (format): functional
Experiment [1] has as its system Bacillus subtilis. As to the kind of experiment: Antibacterial activity against Bacillus subtilis ATCC 33712 after 24 hrs by microtiter broth dilution method. To be noted: ATCC 33712, 24 h. The method in brief: (§1)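 Compounds dissolved in DMSO and serially diluted by microtiter broth dilution following NCCLS guidance. Plates incubated at 37 °C for 24 h. MIC80 (ug/mL) taken as the lowest concentration inhibiting visible growth. Ceftazidime, cefotaxime, cefradine and sodium penicillin served as reference drugs.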

The subject of experiment [2] is Escherichia coli. Description: Antibacterial activity against Escherichia coli ATCC 11303 after 24 hrs by microtiter broth dilution method. The note with it: ATCC 11303, 24 h. In a few lines:
as §1

The subject of experiment [3] is Pseudomonas aeruginosa. As to the kind of experiment: Antibacterial activity against Pseudomonas aeruginosa ATCC 49189 after 24 hrs by microtiter broth dilution method. To be noted: ATCC 49189, 24 h. The method in brief:
as §1

Experiment [4] relates to Staphylococcus aureus. Description: Antibacterial activity against methicillin-resistant Staphylococcus aureus ATCC 700699 after 24 hrs by microtiter broth dilution method. The note with it: ATCC 700699, 24 h. The method in brief:
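Compounds dissolved in DMSO and serially diluted in microtiter broth following NCCLS guidance. Plates were incubated at 37 °C for 24 h. MIC80 was read as the lowest concentration inhibiting visible growth of the organism, in µg/mL.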

Experiment [5] relates to Staphylococcus aureus. As to the kind of experiment: Antibacterial activity against Staphylococcus aureus ATCC 29213 after 24 hrs by microtiter broth dilution method. The note with it: ATCC 29213, 24 h. The method in brief:
as §1

In brackets after ≈: the same amount, converted by molar mass.

For the molecule `COc1ccc(-c2cc3ccc(O)cc3o2)cc1`, the MIC80 in experiment [1] turned out to be 1.56 µg/mL (≈ 6.49 µM); in experiment [2], 3.12 µg/mL (≈ 13 µM); in experiment [3], 1.56 µg/mL (≈ 6.49 µM); in experiment [4] it was 0.78 µg/mL (≈ 3.25 µM); in experiment [5], 1.56 µg/mL (≈ 6.49 µM).
For `COc1ccc(-c2cc3ccc(OCCc4nc(-c5ccccc5)oc4C)cc3o2)cc1`, the MIC80 in experiment [1] is 50 µg/mL (≈ 118 µM); in experiment [2], greater than 200 µg/mL; in experiment [3] it was greater than 200 µg/mL; in experiment [4], greater than 200 µg/mL; in experiment [5], greater than 200 µg/mL.
As to `Cc1ccc(-c2oc3cc(OCCc4nc(-c5ccccc5)oc4C)ccc3c2C(=O)c2ccc(C(F)(F)F)cc2)o1`, the MIC80 in experiment [1], in experiment [2], in experiment [3], in experiment [4] and in experiment [5] was greater than 200 µg/mL each time.
Take `CC1=C(C(=O)O)N2C(=O)[C@@H](NC(=O)[C@H](N)C3=CCC=CC3)[C@H]2SC1` [CEPHRADINE]: the MIC80 is 50 µg/mL (≈ 143 µM) in experiment [1]; 25 µg/mL (≈ 71.5 µM) in experiment [2]; greater than 200 µg/mL in experiment [3]; greater than 200 µg/mL in experiment [4]; greater than 200 µg/mL in experiment [5].
As for `CO/N=C(\C(=O)N[C@@H]1C(=O)N2C(C(=O)O)=C(COC(C)=O)CS[C@H]12)c1csc(N)n1` [CEFOTAXIME], the MIC80 in experiment [1] was 0.78 µg/mL (≈ 1.71 µM); in experiment [2], greater than 200 µg/mL; in experiment [4], 3.12 µg/mL (≈ 6.85 µM); in experiment [5], 3.12 µg/mL (≈ 6.85 µM).
On to `c1ccc(COc2ccc3cc(-c4ccccc4)oc3c2)cc1`, for which the MIC80 is 100 µg/mL (≈ 333 µM) in experiment [1]; greater than 200 µg/mL in experiment [2]; 100 µg/mL (≈ 333 µM) in experiment [3]; greater than 200 µg/mL in experiment [4]; 100 µg/mL (≈ 333 µM) in experiment [5].
For the molecule `Cc1ccc(-c2cc3ccc(O)cc3o2)o1`, the MIC80 was 1.56 µg/mL (≈ 7.28 µM) in experiment [1]; 3.12 µg/mL (≈ 14.6 µM) in experiment [2]; 0.78 µg/mL (≈ 3.64 µM) in experiment [3]; 3.12 µg/mL (≈ 14.6 µM) in experiment [4]; 1.56 µg/mL (≈ 7.28 µM) in experiment [5].
In the case of `Oc1ccc2cc(-c3ccccc3)oc2c1`, the MIC80 in experiment [1] was 3.12 µg/mL (≈ 14.8 µM); in experiment [2] it was 6.25 µg/mL (≈ 29.7 µM); in experiment [3], 0.78 µg/mL (≈ 3.71 µM); in experiment [4] it was 1.56 µg/mL (≈ 7.42 µM); in experiment [5], 6.25 µg/mL (≈ 29.7 µM).
Regarding `Cc1ccc(-c2cc3ccc(OCc4ccccc4)cc3o2)o1`, the MIC80 in experiment [1] was greater than 200 µg/mL; in experiment [2], greater than 200 µg/mL; in experiment [3], greater than 200 µg/mL; in experiment [4], 12.5 µg/mL (≈ 41.1 µM); in experiment [5], greater than 200 µg/mL.
`COc1cc(NCc2c(-c3ccccc3)oc3cc(OCCc4nc(-c5ccccc5)oc4C)ccc23)cc(OC)c1OC`: the MIC80 in experiment [1], in experiment [2], in experiment [3], in experiment [4] and in experiment [5] was greater than 200 µg/mL in each case.
Take `CC(=O)c1c(-c2ccc(C)o2)oc2cc(OCCc3nc(-c4ccccc4)oc3C)ccc12`: the MIC80 in experiment [1], in experiment [2], in experiment [3], in experiment [4] and in experiment [5] was greater than 200 µg/mL throughout.
Take `Cc1ccc(-c2oc3cc(OCCc4nc(-c5ccccc5)oc4C)ccc3c2C(=O)c2ccco2)o1`: the MIC80 in experiment [1], in experiment [2], in experiment [3], in experiment [4] and in experiment [5] was greater than 200 µg/mL throughout.
Regarding `COc1ccc(-c2cc3ccc(OCc4ccccc4)cc3o2)cc1`, the MIC80 in experiment [1], in experiment [2], in experiment [3], in experiment [4] and in experiment [5] was greater than 200 µg/mL throughout.
For `COc1ccc(-c2oc3cc(OCCc4nc(-c5ccccc5)oc4C)ccc3c2C(C)=O)cc1`, the MIC80 in experiment [1], in experiment [2], in experiment [3], in experiment [4] and in experiment [5] was greater than 200 µg/mL in each case.
Consider `CC1(C)S[C@@H]2[C@H](NC(=O)Cc3ccccc3)C(=O)N2[C@H]1C(=O)[O-].[Na+]` [PENICILLIN G SODIUM], for which the MIC80 is less than 0.39 µg/mL in experiment [1], 0.78 µg/mL in experiment [2], 3.12 µg/mL in experiment [4] and 3.12 µg/mL in experiment [5].
For the molecule `CC(C)(O/N=C(\C(=O)N[C@@H]1C(=O)N2C(C(=O)[O-])=C(C[n+]3ccccc3)CS[C@H]12)c1csc(N)n1)C(=O)O` [CEFTAZIDIME], the MIC80 in experiment [1] was 6.25 µg/mL (≈ 11.4 µM); in experiment [2], greater than 200 µg/mL; in experiment [3] it was 12.5 µg/mL (≈ 22.9 µM); in experiment [4], 12.5 µg/mL (≈ 22.9 µM); in experiment [5] it was 0.78 µg/mL (≈ 1.43 µM).
As for `COc1cc(C(=O)c2c(-c3ccc(C)o3)oc3cc(OCCc4nc(-c5ccccc5)oc4C)ccc23)cc(OC)c1OC`, the MIC80 in experiment [1] is greater than 200 µg/mL; in experiment [2] it was greater than 200 µg/mL; in experiment [3], greater than 200 µg/mL; in experiment [4], greater than 200 µg/mL; in experiment [5], 12.5 µg/mL (≈ 21.1 µM).
For the molecule `Cc1oc(-c2ccccc2)nc1CCOc1ccc2cc(-c3ccccc3)oc2c1`, the MIC80 in experiment [1], in experiment [2], in experiment [3], in experiment [4] and in experiment [5] was greater than 200 µg/mL throughout.
As to `CC(=O)c1c(-c2ccc(C)o2)oc2cc(O)ccc12`, the MIC80 came to 12.5 µg/mL (≈ 48.8 µM) in experiment [1]; 12.5 µg/mL (≈ 48.8 µM) in experiment [2]; 12.5 µg/mL (≈ 48.8 µM) in experiment [3]; 6.25 µg/mL (≈ 24.4 µM) in experiment [4]; 6.25 µg/mL (≈ 24.4 µM) in experiment [5].
On to `COc1ccc(-c2oc3cc(OCCc4nc(-c5ccccc5)oc4C)ccc3c2C(=O)/C=C/c2cc(OC)c(OC)c(OC)c2)cc1`, for which the MIC80 in experiment [1], in experiment [2], in experiment [3], in experiment [4] and in experiment [5] was greater than 200 µg/mL each time.
As to `COc1cc(/N=C/c2c(-c3ccccc3)oc3cc(OCCc4nc(-c5ccccc5)oc4C)ccc23)cc(OC)c1OC`, the MIC80 in experiment [1] was greater than 200 µg/mL; in experiment [2], greater than 200 µg/mL; in experiment [3], greater than 200 µg/mL; in experiment [4], greater than 200 µg/mL; in experiment [5] it was 3.12 µg/mL (≈ 5.3 µM).
